Reference: ChEMBL document CHEMBL1135391, “Anti-Helicobacter pylori agents. 5. 2-(Substituted guanidino)-4-arylthiazoles and aryloxazole analogues” (2002)
In brackets after ≈: the same amount, converted by molar mass.

Experiments:
[1] = tested on: Rattus norvegicus; assay: Inhibition of histamine-stimulated gastric acid secretion in lumen-perfused stomach of anesthetized rats after 1 mg/kg iv administration; format: functional
Method in brief: (§1)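 Male Sprague-Dawley rats, about 250 g, fasted 24 h and anesthetized with urethane 1.25 g/kg ip. Stomach lumen perfused with saline, perfusate titrated with 25 mM NaOH. Acid secretion was driven by iv histamine infusion at 3 mg/kg/h. At plateau, compound 1 mg/kg iv. Read-out is maximal inhibition of acid output, n = 2.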

[2] = tested on: Helicobacter pylori; assay: Minimum inhibitory concentration required to inhibit macroscopic colonial growth of Helicobacter pylori; ranges from (0.2-1.56); format: functional
Method in brief: (§2)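 Agar dilution against 10 H. pylori strains (8001, 8003, 8004, 8007, 8008, 8009, 8011, 9005, FP1530, FP1532). Strains precultured 3 days at 37 °C on Brucella agar with 3% horse serum and 2% starch, then adjusted to McFarland No. 1. A 10²-fold dilution was spotted onto Brucella agar with 7% lysed horse blood and 2-fold drug dilutions. Plates incubated 3 days at 37 °C under 10% CO2. MIC is the lowest concentration preventing visible colonies; mean and range span the 10 strains.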

[3] = organism: Cavia porcellus; assay: Inhibition of histamine-stimulated chronotropic response in isolated guinea pig right atrium at 1*10e-6 g/mL; format: functional, Cardiac atrium
Method in brief: (§3)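 Guinea pig atrial strip in Thyrode solution at 30 °C, gassed with 95% O2-5% CO2, initial tension 0.3-0.6 g. Beating rate recorded. Histamine hydrochloride 1 × 10⁻⁶ g/mL was given first. After washout, test compound at 1 × 10⁻⁶ g/mL was added 30 min later. Percent inhibition compares histamine-induced rate increases before and 30 min after compound.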

[4] = tested on: Helicobacter pylori; assay: Minimum inhibitory concentration required to inhibit macroscopic colonial growth of Helicobacter pylori; ranges from (6.25-25); format: functional; method in brief: as §2
[5] = organism: Cavia porcellus; assay: Inhibition of histamine-stimulated chronotropic response in isolated guinea pig right atrium at 1*10e-4 g/mL; format: functional, Cardiac atrium
[6] = tested on: Helicobacter pylori; assay: Minimum inhibitory concentration required to inhibit macroscopic colonial growth of Helicobacter pylori; ranges from (0.1-0.78); format: functional; method in brief: as §2
[7] = tested on: Helicobacter pylori; assay: Minimum inhibitory concentration required to inhibit macroscopic colonial growth of Helicobacter pylori; ranges from (0.05-0.2); format: functional; method in brief: as §2
[8] = tested on: Helicobacter pylori; assay: Minimum inhibitory concentration required to inhibit macroscopic colonial growth of Helicobacter pylori; ranges from (1.56-12.5); format: functional; method in brief: as §2
[9] = tested on: Helicobacter pylori; assay: Minimum inhibitory concentration required to inhibit macroscopic colonial growth of Helicobacter pylori;ranges from (0.003-0.025); format: functional; method in brief: as §2
[10] = tested on: Helicobacter pylori; assay: Minimum inhibitory concentration required to inhibit macroscopic colonial growth of Helicobacter pylori; format: functional; method in brief: as §2
[11] = organism: Cavia porcellus; assay: Inhibition of histamine-stimulated chronotropic response in isolated guinea pig right atrium; format: functional, Cardiac atrium; method in brief: as §3
[12] = tested on: Rattus norvegicus; assay: Inhibition of histamine-stimulated gastric acid secretion in lumen-perfused stomach of anesthetized rats; format: functional; method in brief: as §1
[13] = tested on: Helicobacter pylori; assay: Minimum inhibitory concentration required to inhibit macroscopic colonial growth of Helicobacter pylori; ranges from ([…]-6.25); format: functional; method in brief: as §2
[14] = tested on: Helicobacter pylori; assay: Minimum inhibitory concentration required to inhibit macroscopic colonial growth of Helicobacter pylori; ranges from (3.13-12.5); format: functional; method in brief: as §2
[15] = tested on: Helicobacter pylori; assay: Minimum inhibitory concentration required to inhibit macroscopic colonial growth of Helicobacter pylori; ranges from (0.025-0.1); format: functional; method in brief: as §2
[16] = tested on: Helicobacter pylori; assay: Minimum inhibitory concentration required to inhibit macroscopic colonial growth of Helicobacter pylori; ranges from (0.2-0.78); format: functional; method in brief: as §2
[17] = tested on: Helicobacter pylori; assay: Minimum inhibitory concentration required to inhibit macroscopic colonial growth of Helicobacter pylori; ranges from (3.13-6.25); format: functional; method in brief: as §2
[18] = tested on: Helicobacter pylori; assay: Minimum inhibitory concentration required to inhibit macroscopic colonial growth of Helicobacter pylori; ranges from (0.2-3.13); format: functional; method in brief: as §2
[19] = tested on: Helicobacter pylori; assay: Minimum inhibitory concentration required to inhibit macroscopic colonial growth of Helicobacter pylori; ranges from (0.78-6.25); format: functional; method in brief: as §2
[20] = tested on: Helicobacter pylori; assay: Minimum inhibitory concentration required to inhibit macroscopic colonial growth of Helicobacter pylori ranges from (6.25-12.5); format: functional; method in brief: as §2
[21] = tested on: Helicobacter pylori; assay: Minimum inhibitory concentration required to inhibit macroscopic colonial growth of Helicobacter pylori; ranges from (0.0125-0.1); format: functional; method in brief: as §2
[22] = tested on: Helicobacter pylori; assay: Minimum inhibitory concentration required to inhibit macroscopic colonial growth of Helicobacter pylori; ranges from (0.025-0.39); format: functional; method in brief: as §2
[23] = tested on: Helicobacter pylori; assay: Minimum inhibitory concentration required to inhibit macroscopic colonial growth of Helicobacter pylori;ranges from (0.10-0.78); format: functional; method in brief: as §2
[24] = tested on: Helicobacter pylori; assay: microbe, parasite or virus in culture
[25] = tested on: Helicobacter pylori; assay: Minimum inhibitory concentration required to inhibit macroscopic colonial growth of Helicobacter pylori; ranges from (0.78-1.56); format: functional; method in brief: as §2
[26] = tested on: Helicobacter pylori; assay: Minimum inhibitory concentration required to inhibit macroscopic colonial growth of Helicobacter pylori; ranges from (3.13-[…]); format: functional; method in brief: as §2
[27] = tested on: Helicobacter pylori; assay: Minimum inhibitory concentration required to inhibit macroscopic colonial growth of Helicobacter pylori; ranges from(1.56-25); format: functional; method in brief: as §2
[28] = tested on: Helicobacter pylori; assay: Minimum inhibitory concentration required to inhibit macroscopic colonial growth of Helicobacter pylori; ranges from (0.00625-0.1); format: functional; method in brief: as §2
[29] = tested on: Helicobacter pylori; assay: Minimum inhibitory concentration required to inhibit macroscopic colonial growth of Helicobacter pylori; ranges from (0.39-6.25); format: functional; method in brief: as §2

Compound: CCCC/N=C(\N)Nc1nc(-c2cccc(CNC(C)=O)n2)cs1
- inhibition in vivo at 1 mg/kg [1]: 76%
- MIC [2]: 0.59 µg/mL (≈ 1.7 µM)
- Inhibition [3]: 100%

Compound: CC(=O)NCC/N=C(\N)Nc1nc(-c2cccc(CNC(C)=O)n2)cs1
- MIC [4]: 11.5 µg/mL (≈ 30.6 µM)

Compound: CCCC/N=C(\N)Nc1nc(-c2ccc(CNC(C)=O)s2)cs1
- Inhibition [5]: <10%
- MIC [6]: 0.32 µg/mL (≈ 0.91 µM)

Compound: CC(=O)NCc1cccc(-c2csc(NC(=N)NCC(F)(F)F)n2)n1
- MIC [4]: 13.4 µg/mL (≈ 36 µM)

Compound: CC(=O)NCc1cccc(-c2csc(NC(=N)NCCc3ccccc3)n2)n1
- Inhibition [1]: 50%
- Inhibition [3]: 71%
- MIC [7]: 0.1 µg/mL (≈ 0.253 µM)

Compound: CC/N=C(\N)Nc1nc(-c2cccc(CNC(C)=O)n2)cs1
- MIC [8]: 4.7 µg/mL (≈ 14.8 µM)

Compound: COc1ccccc1CC/N=C(\N)Nc1nc(-c2ccc(CNC(C)=O)s2)cs1
- MIC [9]: 0.0065 µg/mL (≈ 0.0151 µM)
- Inhibition [5]: <10%

Compound: CNC(=C[N+](=O)[O-])NCCSCc1ccc(CN(C)C)o1 [RANITIDINE]
- MIC [10]: > 1600 µg/mL
- Inhibition [11]: 44%
- Inhibition [12]: 72%

Compound: CCCC/N=C(\N)Nc1nc(-c2csc(CNC(C)=O)n2)cs1
- inhibition in vivo at 1 mg/kg [1]: 50%
- MIC [2]: 0.52 µg/mL (≈ 1.48 µM)
- Inhibition [3]: 85%

Compound: CCCC/N=C(\N)Nc1nc(-c2cccc(CNC(C)=O)n2)co1
- inhibition in vivo at 1 mg/kg [1]: 92%
- Inhibition [3]: 81%
- MIC [13]: 3.9 µg/mL (≈ 11.8 µM)

Compound: COCC/N=C(\N)Nc1nc(-c2cccc(CNC(C)=O)n2)cs1
- MIC [14]: 6.7 µg/mL (≈ 19.2 µM)

Compound: COc1ccccc1CC/N=C(\N)Nc1nc(-c2cccc(CNC(C)=O)n2)cs1
- inhibition in vivo at 1 mg/kg [1]: 65%
- MIC [15]: 0.037 µg/mL (≈ 0.0872 µM)
- Inhibition [3]: 78%

Compound: COc1ccc(CC/N=C(\N)Nc2nc(-c3cccc(CNC(C)=O)n3)cs2)cc1
- inhibition in vivo at 1 mg/kg [1]: 18%
- MIC [16]: 0.42 µg/mL (≈ 0.989 µM)
- Inhibition [3]: 24%

Compound: CC(=O)NCc1cccc(-c2csc(N/C(N)=N/CCN(C)C)n2)n1
- MIC [10]: > 100 µg/mL

Compound: COc1ccccc1CC/N=C(\N)Nc1nc(-c2cc(CNC(C)=O)on2)cs1
- MIC [17]: 4.4 µg/mL (≈ 10.6 µM)
- Inhibition [3]: <10%

Compound: COc1ccccc1CC/N=C(\N)Nc1nc(-c2ncc(CNC(C)=O)o2)cs1
- MIC [18]: 1.1 µg/mL (≈ 2.65 µM)
- inhibition in vivo at 1 mg/kg [1]: 50%
- Inhibition [3]: 37%

Compound: CCC/N=C(\N)Nc1nc(-c2cccc(CNC(C)=O)n2)cs1
- MIC [19]: 2.9 µg/mL (≈ 8.72 µM)

Compound: COc1ccccc1CC/N=C(\N)Nc1nc(-c2c[nH]c(CNC(C)=O)n2)cs1
- MIC [20]: 10.2 µg/mL (≈ 24.7 µM)

Compound: CCCC/N=C(\N)Nc1nc(-c2ccc(CNC(C)=O)o2)co1
- inhibition in vivo at 1 mg/kg [1]: 51%
- Inhibition [3]: 82%
- MIC [4]: 19.3 µg/mL (≈ 60.4 µM)

Compound: COc1ccccc1CC/N=C(\N)Nc1nc(-c2csc(CNC(C)=O)n2)cs1
- inhibition in vivo at 1 mg/kg [1]: 23%
- Inhibition [3]: 30%
- MIC [21]: 0.043 µg/mL (≈ 0.0999 µM)

Compound: COc1cccc(CC/N=C(\N)Nc2nc(-c3cccc(CNC(C)=O)n3)cs2)c1
- MIC [22]: 0.14 µg/mL (≈ 0.33 µM)
- inhibition in vivo at 1 mg/kg [1]: 68%
- Inhibition [3]: 83%

Compound: CCCC/N=C(\N)Nc1nc(-c2nc(CNC(C)=O)no2)cs1
- Inhibition [3]: <10%
- MIC [14]: 10.9 µg/mL (≈ 32.3 µM)

Compound: CCCC/N=C(\N)Nc1nc(-c2ccnc(CNC(C)=O)n2)cs1
- MIC [17]: 4.1 µg/mL (≈ 11.8 µM)
- Inhibition [3]: <10%

Compound: COc1ccccc1CC/N=C(\N)Nc1nc(-c2cccc(CNC(C)=O)c2)co1
- MIC [23]: 0.3 µg/mL (≈ 0.736 µM)
- inhibition in vivo at 1 mg/kg [1]: 40%
- Inhibition [3]: 65%

Compound: BISMUTH SUBCITRATE
- MIC [10]: 18 µg/mL

Compound: CN/C(=N\CCSCc1nc[nH]c1C)NC#N [CIMETIDINE]
- MIC [24]: 1130 µg/mL (≈ 4480 µM)
- inhibition in vivo at 1 mg/kg [1]: 53%
- Inhibition [3]: 43%

Compound: CSCC/N=C(\N)Nc1nc(-c2cccc(CNC(C)=O)n2)cs1
- MIC [25]: 1.1 µg/mL (≈ 3.02 µM)

Compound: C/N=C(\N)Nc1nc(-c2cccc(CNC(C)=O)n2)cs1
- MIC [26]: 5.1 µg/mL (≈ 16.8 µM)

Compound: CC(=O)NCc1cccc(-c2csc(N/C(N)=N/CCC(C)C)n2)n1
- inhibition in vivo at 1 mg/kg [1]: 86%
- Inhibition [3]: 80%
- MIC [7]: 0.1 µg/mL (≈ 0.277 µM)

Compound: Cc1ncc([N+](=O)[O-])n1CCO [METRONIDAZOLE]
- MIC [27]: 5.4 µg/mL (≈ 31.6 µM)

Compound: CC[C@H]1OC(=O)[C@H](C)[C@@H](O[C@H]2C[C@@](C)(OC)[C@@H](O)[C@H](C)O2)[C@H](C)[C@@H](O[C@@H]2O[C@H](C)C[C@H](N(C)C)[C@H]2O)[C@](C)(OC)C[C@@H](C)C(=O)[C@H](C)[C@@H](O)[C@]1(C)O [CLARITHROMYCIN]
- MIC [10]: 0.057 µg/mL (≈ 0.0762 µM)

Compound: CC1(C)S[C@@H]2[C@H](NC(=O)[C@H](N)c3ccc(O)cc3)C(=O)N2[C@H]1C(=O)O [AMOXICILLIN]
- MIC [28]: 0.021 µg/mL (≈ 0.0575 µM)

Compound: CCCC/N=C(\N)Nc1nc(-c2cccc(CNC(C)=O)c2)co1
- inhibition in vivo at 1 mg/kg [1]: 60%
- Inhibition [3]: 93%
- MIC [29]: 1.92 µg/mL (≈ 5.83 µM)
